MIC data for 45 compounds are collected here from ChEMBL document CHEMBL1122485, “Antibacterially active substituted anilides of carboxylic and sulfonic acids” (1983).

≈ marks a conversion by molar mass, not a printed value.

In this test the test system is Staphylococcus aureus. The experiment in a line: Minimum inhibitory concentration against staphylococcus aureus ATCC 6538. Type of test: functional. In short, it runs like this:
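Agar dilution: 1% stocks in 95% ethanol or water, serially diluted into nutrient agar (pH 6.8) to 1000, 100, 10 and 1 ppm. Plates were dried 30 min at 37 °C and spotted with ten drops of 24-h nutrient broth culture. Incubation was 48 h at 37 °C, in duplicate, with hexachlorophene as standard. MIC was the lowest level with no growth of any inoculum on either dish.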
The compound `CCCCCCc1ccc(C(=O)Nc2ccc(Cl)c(Cl)c2)cc1` showed an MIC of more than 1000 µg/mL.
`C=C(CCCCCCC)C(=O)Nc1cc(Cl)cc(Cl)c1`: the MIC stood at 10 µg/mL (≈ 31.8 µM).
As for `CCCc1ccc(S(=O)(=O)N(C)c2ccc(Cl)c(Cl)c2)cc1`, the figure is more than 1000 µg/mL.
As for `CCCCCCCCCCCC(=O)Nc1cc(Cl)ccc1O`, the figure is 1 µg/mL (≈ 3.07 µM); as for `C=C(CCCCCC)C(=O)Nc1ccc(Cl)c(Cl)c1`, 1 µg/mL (≈ 3.33 µM).
As for `CCC(C(=O)Nc1cc(Cl)ccc1O)c1ccccc1` (stereo not given), the figure is 10 µg/mL (≈ 34.5 µM); as for `C=C(CCCCCCCC)C(=O)Nc1cc(Cl)cc(Cl)c1`, 10 µg/mL (≈ 30.5 µM).
`CCCCc1ccc(S(=O)(=O)Nc2ccc(Cl)c(Cl)c2)cc1`: inhibition of growth (MIC) required 10 µg/mL (≈ 27.9 µM).
As for `CCC(C(=O)Nc1ccc(Cl)c(Cl)c1)c1ccccc1` (stereo not given), the figure is 10 µg/mL (≈ 32.4 µM); as for `CCCc1ccc(C(=O)Nc2cc(Cl)ccc2O)cc1`, more than 1000 µg/mL; as for `CCCc1ccc(S(=O)(=O)N(Cc2ccc(Cl)cc2)c2ccc(Cl)c(Cl)c2)cc1`, more than 1000 µg/mL.
As for `CCCCCCCCCC(=O)Nc1cc(Cl)cc(Cl)c1`, the figure is 10 µg/mL (≈ 31.6 µM).
With `C=C(CCCCCCCC)C(=O)Nc1ccc(Cl)c([N+](=O)[O-])c1` the figure was 1 µg/mL (≈ 2.95 µM); with `CCCCCC(=O)Nc1cc(Cl)cc(Cl)c1`, 10 µg/mL (≈ 38.4 µM); with `CCCCCC(=O)Nc1ccc(Cl)c([N+](=O)[O-])c1`, 10 µg/mL (≈ 36.9 µM).
Regarding `CCCCc1ccc(S(=O)(=O)Nc2cc(Cl)ccc2O)cc1`, the MIC was found to be 10 µg/mL (≈ 29.4 µM).
With `CCc1ccc(S(=O)(=O)Nc2ccc(Cl)c(Cl)c2)cc1` the figure was 10 µg/mL (≈ 30.3 µM); with `COC(=O)CCC(=O)Nc1c(Cl)cccc1Cl`, 1000 µg/mL (≈ 3620 µM); with `C=C(CCCCC)C(=O)Nc1ccc(Cl)c(Cl)c1`, 10 µg/mL (≈ 34.9 µM).
With `COC(=O)CCCCC(=O)Nc1ccc(Cl)c([N+](=O)[O-])c1` the figure was 100 µg/mL (≈ 318 µM); with `C=C(CCCCCCCCCC)C(=O)Nc1ccc(Cl)c(Cl)c1`, more than 1000 µg/mL; with `CCCCCCC(=O)Nc1cc(Cl)ccc1O`, 10 µg/mL (≈ 39.1 µM).
`O=C(Nc1cc(Cl)ccc1O)c1ccc(Cl)c(Cl)c1` gave an MIC of more than 1000 µg/mL.
As for `CCCCCC(=O)Nc1cc([N+](=O)[O-])ccc1O`, the figure is 10 µg/mL (≈ 39.6 µM).
`CCCCc1ccc(C(=O)Nc2ccc(Cl)c(Cl)c2)cc1`: it took 1000 µg/mL (≈ 3100 µM) to inhibit growth (MIC).
With `CC(C)c1ccc(S(=O)(=O)Nc2cc(Cl)ccc2O)cc1` the figure was 10 µg/mL (≈ 30.7 µM).
As for `CCCCCCCCCCCC(=O)Nc1cc(Cl)cc(Cl)c1`, the figure is 10 µg/mL (≈ 29 µM); as for `COC(=O)CCC(=O)Nc1ccc(Cl)c(Cl)c1`, 1000 µg/mL (≈ 3620 µM).
As for `C=C(CCCCC)C(=O)Nc1cc(Cl)ccc1O`, the figure is 100 µg/mL (≈ 373 µM); as for `CCCCCC(=O)Nc1cc(Cl)ccc1O`, 10 µg/mL (≈ 41.4 µM).
In the case of `COC(=O)CCCCCCC(=O)Nc1ccc(Cl)c(Cl)c1`, the MIC is 1000 µg/mL (≈ 3010 µM).
With `C=C(CCCCCCCC)C(=O)Nc1ccc(Cl)c(Cl)c1` the figure was 1 µg/mL (≈ 3.05 µM); with `O=C(O)CCCCC(=O)Nc1ccc(Cl)c(Cl)c1`, 1000 µg/mL (≈ 3450 µM).
As for `CC(C)c1ccc(S(=O)(=O)Nc2ccc(Cl)c(Cl)c2)cc1`, the figure is 10 µg/mL (≈ 29 µM).
As for `CCCc1ccc(C(=O)Nc2cc([N+](=O)[O-])ccc2O)cc1`, the figure is 10 µg/mL (≈ 33.3 µM); as for `O=C(O)CCC(=O)Nc1ccc(Cl)c(Cl)c1`, 1000 µg/mL (≈ 3820 µM).
For the compound `COC(=O)CCCCCCCCC(=O)Nc1ccc(Cl)c(Cl)c1`, the minimum inhibitory concentration (MIC) was more than 1000 µg/mL.
As for `CCCc1ccc(C(=O)Nc2ccc(Cl)c(Cl)c2)cc1`, the figure is more than 1000 µg/mL.
With `COC(=O)CCCCC(=O)Nc1ccc(Cl)c(Cl)c1` the figure was 1000 µg/mL (≈ 3290 µM).
As for `O=C(Nc1ccc(Cl)c(Cl)c1)c1ccc(Cl)c(Cl)c1`, the figure is more than 1000 µg/mL.
Consider `C=C(CCCCCCCCCC)C(=O)Nc1cc(Cl)cc(Cl)c1`, for which the MIC is more than 1000 µg/mL.
With `C=C(CCCCCCC)C(=O)Nc1ccc(Cl)c([N+](=O)[O-])c1` the figure was 1 µg/mL (≈ 3.08 µM); with `O=C(O)CCCCCCCC(=O)Nc1ccc(Cl)c(Cl)c1`, 1 µg/mL (≈ 3.01 µM).
As for `C=C(CCCCCCCCCC)C(=O)Nc1cc(Cl)ccc1O`, the figure is 1 µg/mL (≈ 2.96 µM); as for `O=C(Nc1cc([N+](=O)[O-])ccc1O)c1ccc(Cl)c(Cl)c1`, 10 µg/mL (≈ 30.6 µM).
